Shown are actives, neighbours in structure and some others; about 3.4% of the full set was active somewhere.
CHT inh – human CHT choline transport inhibition; Q9GZV3; CHT-expressing cells, membrane potential dye, choline response; active compounds read low; B-score at 10 µM; 310,000 compounds, 0.86% hits; AID 488975;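 active = B-score over 3 SD under the library average, and starting fluorescence ratio not unusually high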;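 note: choline stimulus applied at its EC90 after an EC20 pre-addition; B-score computed on integrated fluorescence ratio after choline addition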
Target sequence (Q9GZV3 whole entry, looked up): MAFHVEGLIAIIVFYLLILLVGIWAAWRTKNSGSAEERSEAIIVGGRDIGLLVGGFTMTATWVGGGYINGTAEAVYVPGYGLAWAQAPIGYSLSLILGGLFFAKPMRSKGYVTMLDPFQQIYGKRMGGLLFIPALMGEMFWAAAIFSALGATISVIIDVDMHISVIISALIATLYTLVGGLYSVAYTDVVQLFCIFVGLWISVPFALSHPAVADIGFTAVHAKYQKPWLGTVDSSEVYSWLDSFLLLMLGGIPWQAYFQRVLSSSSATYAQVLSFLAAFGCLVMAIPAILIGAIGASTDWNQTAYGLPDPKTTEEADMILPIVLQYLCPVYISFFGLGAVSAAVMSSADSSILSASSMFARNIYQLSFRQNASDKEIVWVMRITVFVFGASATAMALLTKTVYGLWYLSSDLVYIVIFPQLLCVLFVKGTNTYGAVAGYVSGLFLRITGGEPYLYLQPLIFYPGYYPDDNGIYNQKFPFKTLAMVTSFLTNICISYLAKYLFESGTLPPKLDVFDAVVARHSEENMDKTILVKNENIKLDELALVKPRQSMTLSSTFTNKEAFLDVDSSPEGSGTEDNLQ
VIM-2 inh – inhibitors of Pseudomonas aeruginosa VIM-2 metallo-beta-lactamase | purified VIM-2, nitrocefin hydrolysis, epi-absorbance fluorescence | inhibition, % at 5.6 µM | 290,000 compounds, 0.89% hits | AID 1527;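 active = inhibition above the mean of all tested compounds plus 3 SD, cutoff set per screening run, cut at about 7.5% in these data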;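 note: red hydrolysis product quenches plate fluorescence so inhibitors raise well fluorescence; 0% = enzyme with DMSO and 100% = DMSO without enzyme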
IMP-1 inh – blocks Pseudomonas aeruginosa IMP-1 metallo-beta-lactamase; purified IMP-1, nitrocefin hydrolysis, epi-absorbance fluorescence; inhibition, % at 5.6 µM; 290,000 compounds, 0.45% hits; AID 1556;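 active = inhibition above the mean plus 3 SD of all compounds in the same screening run, cut at about 4.5% in these data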;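 note: 0% = IMP-1 with DMSO and 100% = DMSO wells lacking enzyme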
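System: purified IMP-1 / Input: IMP-1 dispensed at 0.2 nM / Medium: 50 mM HEPES pH 7.1, 50 µM ZnSO4, 0.05% Brij 35 / Timing: 15 min enzyme–compound preincubation, then 25 min nitrocefin reaction, 25 °C / Technique: plate fluorescence quenching by hydrolysis product, ex 480/em 530 nm / Repeats: singlicate testing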
ANO1 block – mouse TMEM16A channel inhibition, primary screen; Q8BHY3; HEK293 TMEM16A/YFP iodide influx fluorescence, ionomycin; normalized B-score (activity score, 25-100; higher = stronger inhibition) at 10 µM; 310,000 compounds, 1.2% hits;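 active = ratio plate-corrected score three or more library SD toward inhibition, starting fluorescence score within five deviations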;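 note: score derived from kinetic fluorescence span divided by baseline fluorescence per well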
TMEM16A act – activates or potentiates the mouse TMEM16A chloride channel | B-score at 10 µM | Q8BHY3 | 340,000 compounds, 0.3% hits | HEK293 TMEM16A/YFP-H148Q/I152L, iodide quench fluorescence; active compounds read low;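 active = fluorescence-ratio B-score plate-corrected deviation score at least 3 library SD below zero, with starting fluorescence score within 5 deviations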;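 note: channel opened by trigger with iodide after compound preincubation; score built on the fluorescence ratio of max minus min over baseline; more negative score means more quench and so TMEM16A activation or potentiation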
CHT allo act – allosterically activates the human high affinity choline transporter; Q9GZV3; CHT-expressing cells, membrane potential dye, choline EC20; active compounds read high; LV-AA mutant CHT in HEK293 cells; B-score at 10 µM; 310,000 compounds, 0.49% hits;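 active = initial fluorescence not abnormally high and integrated response B-score, plate-corrected, over 3 SD above library mean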
CHT block conf – confirmation of human choline transporter CHT inhibitors | shares compounds with CHT inh | CHT-expressing cells, choline membrane potential dye; LV-to-AA substituted CHT, HEK293 cells | CHT activity remaining % of control (active compounds read low), % at 10 µM | 2,400 compounds, 70% hits | AID 493221;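 active = choline transporter activity left, mean of duplicates at 10 µM, below buffer-only control mean minus 3 SD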;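 note: depolarization triggered by choline at its EC90 following an EC20 pre-addition; 0% = hemicholinium-3 full block and 100% = buffer-only control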
HEK293 CHT ctr – counter-screen for CHT inhibitors: effect in parental HEK293 cells. shares compounds with CHT inh. membrane potential dye, choline response; active = decrease or increase beyond buffer ±3SD. membrane potential ratio readout (active if shifted either direction beyond buffer ±3SD; no single direction) at 10 µM. 2,400 compounds, 4% hits. AID 493222;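 note: parental cells lack the transporter so any hit is non-specific; ratio is peak minus trough fluorescence over baseline after EC90 choline challenge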
* hit, by the source's call; i = inactive; . = no result given.

SMILES	CHT inh	VIM-2 inh	IMP-1 inh	ANO1 block	TMEM16A act	CHT allo act	CHT block conf	HEK293 CHT ctr
COc1ccccc1C(=O)Nc1onc(C)c1C#N	-6.4*	-2	-2	i	i	i	i	i
Oc1ccccc1-c1cc(C(F)(F)C(F)F)nc(-c2ccccc2)n1	i	0	0	i	i	i	.	.
COc1ccc(S(=O)(=O)N(C)C2(C)CCS(=O)(=O)C2)cc1OC (stereo unspecified)	i	.	.	i	i	i	.	.
COc1ccc(C(=O)O)cc1S(=O)(=O)N1CCSCC1	i	-1	-1	i	i	i	.	.
Cn1nc(C(F)(F)F)c(-c2ccccc2)c1NC(=O)c1cccnc1	-5.3*	0	-1	i	i	i	32%*	i
COc1cc(/C=C2\C(=O)ON=C2c2ccccc2)cc(Cl)c1O	i	-1	-2	i	i	i	.	.
NC(=O)c1sc(-c2ccsc2)cc1NS(=O)(=O)c1ccc(C(F)(F)F)cc1	-6.9*	1	1	i	i	i	i	i
O=C(Nc1ccccc1Br)C1CCCN1S(=O)(=O)c1cccc2nsnc12 (stereo unspecified)	-7.9*	-1	-2	i	i	i	23%*	i
COc1cccc(OCCSc2nnc3sc4ccccc4n23)c1	-8.7*	-2	-2	i	i	i	i	i
CS(=O)(=O)c1ncc(Cl)c(C(=O)Nc2ccc(OC(F)F)cc2)n1	-6.5*	-2	-2	i	i	i	50%*	i
CCOC(=O)c1nc(S(C)(=O)=O)ncc1Cl	-6.3*	-1	-2	i	i	i	47%*	i
COc1ccc(Cc2nnc(NC(=O)c3ccccc3[N+](=O)[O-])s2)cc1	-7.1*	-1	-3	i	i	i	26%*	i
CCc1ccc(N(C(=O)c2csnn2)C(C(=O)NC(C)(C)CC)c2cccnc2)cc1 (stereo unspecified)	-5.1*	-2	1	i	i	i	i	i
COc1ccc(CCNC(=O)C(C)c2ccc([N+](=O)[O-])cc2)cc1 (stereo unspecified)	-5.5*	-2	-2	i	i	i	i	i
CCN(CC)CCCNC(=O)c1cc(-c2ccc(O)cc2)on1	i	-4	-1	i	i	i	.	.
CCc1ccc(NC(=O)CSc2nc3ccccc3nc2N2CCCC2)cc1	i	0	-1	i	i	i	.	.
O=C(NC(Cc1ccccc1)C(=O)N1CCN(S(=O)(=O)c2ccccc2F)CC1)c1ccccc1 (stereo unspecified)	.	.	.	.	i	.	.	.
Cc1ccc(CNC(N)=S)cc1	i	-2	-9	i	i	i	.	.
COc1cc(CC(=O)OCC(=O)N2CCCCC2)cc(OC)c1OC	i	2	-1	i	i	i	.	.
O=C(NCc1ccccc1OC(F)(F)F)C1CCC(=O)N(C2CC2)C1 (stereo unspecified)	i	-4	-5	i	i	i	.	.
COc1ccc(CN(C(=O)c2ccc(C)cc2)C2CCS(=O)(=O)C2)cc1 (stereo unspecified)	i	-2	1	i	i	i	.	.
O=C(NC(=S)NNC(=O)c1cccs1)c1ccc(Br)o1	-7.5*	-2	-1	i	i	i	43%*	i
O=C(Nc1ccc(S(=O)(=O)Nc2cnc3ccccc3n2)cc1)c1ccc(Cl)cc1Cl	-13*	.	.	i	i	i	-9.5%*	i
O=[N+]([O-])c1ccccc1Nc1cccnc1	i	.	.	i	i	i	.	.
CCCN(CC(=O)Nc1ccc(F)c(F)c1F)C(=O)Cn1c(=O)cnc2ccccc21	-11*	.	.	i	i	i	8.6%*	i
SMILES	CHT inh	VIM-2 inh	IMP-1 inh	ANO1 block	TMEM16A act	CHT allo act	CHT block conf	HEK293 CHT ctr
COc1ccc(NC(=O)CN2CCN(C(=S)NC3CCCC3)CC2)cc1	-6.3*	-2	-1	i	i	i	i	i
Nn1c(SCC(=O)Nc2cccnc2Cl)nnc1-c1ccccc1	.	.	.	.	i	.	.	.
Cc1cccc(C(=O)Nc2sc3c(c2C(=O)O)CCC3)c1	i	0	0	i	i	i	.	.
CCN(CC)CCCN(C(=O)c1ccc(Br)cc1)c1nc(-c2ccc(OC)cc2)cs1	i	1	-1	i	i	i	.	.
NS(=O)(=O)c1ccc(CCNCc2ccccc2OCc2ccc(Cl)cc2)cc1	-5.1*	-1	-1	i	i	i	27%*	i
Cc1ccc(S(=O)(=O)Oc2cccc(/C=N/n3cnnc3)c2)cc1	-10*	-1	-3	i	i	i	56%*	i
Cc1ccc(OCCOC(=O)c2c(-c3ccccc3)noc2C)cc1	-5*	2	-2	i	i	i	i	i
O=C(c1ccc(=O)[nH]n1)N1CCN(S(=O)(=O)c2ccc(C(F)(F)F)cc2)CC1	.	.	.	.	i	.	.	.
CCOC(=O)N1CCN(C(=O)C(c2ccccc2)c2ccccc2)CC1	-6.5*	-1	1	i	i	i	i	-11*
Cc1ccc2c(c1)C1C=CCC1C(C(=O)O)N2 (stereo unspecified)	i	-1	-1	i	.	i	.	.
Cc1cc(C)c(Cn2c3ccccc3c3cnn(CC(=O)NCCN4CCOCC4)c(=O)c32)c(C)c1	-12*	-3	-1	i	i	i	15%*	i
CCCc1nnc(NC(=O)COC(=O)c2cc(C)nc3ccccc23)s1	i	-2	-3	i	i	i	.	.
C=CCN(CC=C)S(=O)(=O)c1ccc2nc(NC(=O)C(C)C)sc2c1	-7.3*	-2	-5	i	i	i	43%*	i
Cc1ccccc1Nc1c(-c2ccncc2)nc2ccc(Br)cn12	-6.9*	-2	-3	i	i	i	51%*	i
CCn1c(SCC(=O)N2CC(C)OC(C)C2)nc2c([nH]c3ccccc32)c1=O (stereo unspecified)	i	2	-1	i	i	i	.	.

Source: PubChem BioAssay (several laboratories)
